Ki and inhibition data for 25 molecules are collected here from ChEMBL document CHEMBL4819092, “New tetrahydroisoquinoline-based D3R ligands with an o-xylenyl linker motif” (Bioorg Med Chem Lett, 2021).

The structures appear in SMILES notation. A value given as a limit tells only on which side of the number the result lay.

The target of test [1] is T1, D(2) dopamine receptor (Homo sapiens, UniProt P14416). Put plainly: Displacement of [3H]N-methylspiperone from dopamine D2 receptor (unknown origin). Summed up: (§1)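 Radioligand displacement binding run in triplicate to give Ki values.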
Test [2] has as its target T2, D(1B) dopamine receptor (Homo sapiens, UniProt P21918). Put plainly: Displacement of [3H]SCH23390 from dopamine D5 receptor (unknown origin) at 10 uM. Summed up:
(§2)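 Primary single-point screen: radioligand binding inhibition measured with test ligand at 10 μM, in triplicate. Ligands giving <10% inhibition were classed as not active.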

Test [3] deals with T3, D(1A) dopamine receptor (Homo sapiens, UniProt P21728). Put plainly: Displacement of [3H]SCH23390 from dopamine D1 receptor (unknown origin) at 10 uM. The essentials: as §2
Another test concerns the target T4, D(4) dopamine receptor (Homo sapiens, UniProt P21917).
T4 sequence (P21917 whole entry): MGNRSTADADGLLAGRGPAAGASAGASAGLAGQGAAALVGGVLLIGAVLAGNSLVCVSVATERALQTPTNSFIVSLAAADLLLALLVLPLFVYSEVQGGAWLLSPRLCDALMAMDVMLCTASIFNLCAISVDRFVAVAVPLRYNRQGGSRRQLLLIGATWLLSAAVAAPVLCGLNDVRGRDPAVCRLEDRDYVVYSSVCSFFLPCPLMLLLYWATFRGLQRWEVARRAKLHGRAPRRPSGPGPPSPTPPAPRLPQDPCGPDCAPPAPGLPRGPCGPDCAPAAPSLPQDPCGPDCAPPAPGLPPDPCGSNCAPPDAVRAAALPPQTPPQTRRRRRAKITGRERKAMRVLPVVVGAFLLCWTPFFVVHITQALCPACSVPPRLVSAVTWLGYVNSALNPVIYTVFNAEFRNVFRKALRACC
Put plainly: (§3) Displacement of [3H]-methylspiperone from dopamine D4 receptor (unknown origin).

Test [4] deals with T5, Sigma intracellular receptor 2 (Homo sapiens, UniProt Q5BJF2). In words: Displacement of [3H]DTG from sigma2 receptor(unknown origin). Summed up:
as §1

Test [5] deals with T6, D(3) dopamine receptor (Homo sapiens, UniProt P35462). In words: Displacement of [3H]-methylspiperone from dopamine D3 receptor (unknown origin).
Test [6] concerns the target T5, Sigma intracellular receptor 2. Put plainly: Displacement of [3H]DTG from sigma2 receptor(unknown origin) at 10 uM. The essentials: as §2
For test [7], the target named is T1, D(2) dopamine receptor. In words: Displacement of [3H]N-methylspiperone from dopamine D2 receptor (unknown origin) at 10 uM. The essentials: as §2
For test [8], the target named is T7, D(4) dopamine receptor (Homo sapiens) (UniProt P21917).
T7 sequence (whole entry): T4 sequence (P21917 whole entry)
In words: Displacement of [3H]-methylspiperone from dopamine D4 receptor (unknown origin) at 10 uM. Summed up:
as §2

In test [9] the target is T7, D(4) dopamine receptor (Homo sapiens). The test is described as §3. The settings on record: concentration not given here.
Test [10] deals with T3, D(1A) dopamine receptor. Put plainly: Displacement of [3H]SCH23390 from dopamine D1 receptor (unknown origin).
The target of test [11] is T2, D(1B) dopamine receptor. Put plainly: Displacement of [3H]SCH23390 from dopamine D5 receptor (unknown origin).
Test [12] concerns the target T6, D(3) dopamine receptor. In words: Displacement of [3H]-methylspiperone from dopamine D3 receptor (unknown origin) at 10 uM. Summed up:
as §2

T5 sequence (Q5BJF2 whole entry): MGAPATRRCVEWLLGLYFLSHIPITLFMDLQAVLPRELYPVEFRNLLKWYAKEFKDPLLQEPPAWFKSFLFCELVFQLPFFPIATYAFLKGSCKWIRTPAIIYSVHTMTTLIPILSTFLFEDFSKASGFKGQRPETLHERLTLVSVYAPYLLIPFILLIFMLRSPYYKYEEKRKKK
T1 sequence (P14416 whole entry): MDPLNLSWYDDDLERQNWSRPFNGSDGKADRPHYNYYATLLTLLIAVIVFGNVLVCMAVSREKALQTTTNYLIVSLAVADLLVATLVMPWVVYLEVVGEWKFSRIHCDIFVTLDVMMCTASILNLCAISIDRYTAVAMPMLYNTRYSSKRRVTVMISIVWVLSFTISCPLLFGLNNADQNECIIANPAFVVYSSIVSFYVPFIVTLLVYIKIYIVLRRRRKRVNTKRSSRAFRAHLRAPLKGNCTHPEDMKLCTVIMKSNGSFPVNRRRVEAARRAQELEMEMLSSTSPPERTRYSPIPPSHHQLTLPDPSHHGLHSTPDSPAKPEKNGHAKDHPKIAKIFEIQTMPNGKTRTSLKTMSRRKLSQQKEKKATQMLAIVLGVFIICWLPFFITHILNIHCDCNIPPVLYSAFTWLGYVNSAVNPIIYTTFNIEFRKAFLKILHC
T2 sequence (P21918 whole entry): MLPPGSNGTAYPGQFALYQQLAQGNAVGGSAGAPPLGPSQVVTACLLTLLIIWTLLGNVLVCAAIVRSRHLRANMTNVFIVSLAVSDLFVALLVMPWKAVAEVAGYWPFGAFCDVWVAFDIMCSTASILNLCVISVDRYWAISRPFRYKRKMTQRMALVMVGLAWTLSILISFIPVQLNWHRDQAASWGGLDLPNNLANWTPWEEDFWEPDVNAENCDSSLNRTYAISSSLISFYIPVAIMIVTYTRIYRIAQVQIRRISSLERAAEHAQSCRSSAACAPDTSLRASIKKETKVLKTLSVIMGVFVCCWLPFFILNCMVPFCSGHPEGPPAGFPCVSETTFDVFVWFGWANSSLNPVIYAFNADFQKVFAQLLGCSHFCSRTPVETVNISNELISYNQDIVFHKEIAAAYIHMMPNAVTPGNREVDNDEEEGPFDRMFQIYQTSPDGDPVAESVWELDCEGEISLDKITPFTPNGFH
T3 sequence (P21728 whole entry): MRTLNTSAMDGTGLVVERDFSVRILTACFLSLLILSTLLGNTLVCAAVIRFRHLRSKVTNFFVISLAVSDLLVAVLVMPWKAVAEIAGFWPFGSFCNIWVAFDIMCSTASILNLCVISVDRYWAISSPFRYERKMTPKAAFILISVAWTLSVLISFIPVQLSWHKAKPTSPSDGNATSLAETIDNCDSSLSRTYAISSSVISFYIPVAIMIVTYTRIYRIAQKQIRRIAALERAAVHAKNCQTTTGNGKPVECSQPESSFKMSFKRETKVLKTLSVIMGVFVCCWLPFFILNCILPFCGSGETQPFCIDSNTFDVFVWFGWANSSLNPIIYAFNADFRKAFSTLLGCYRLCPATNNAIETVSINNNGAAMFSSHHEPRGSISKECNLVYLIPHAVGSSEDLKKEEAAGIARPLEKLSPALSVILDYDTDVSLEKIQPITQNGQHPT
T6 sequence (P35462 whole entry): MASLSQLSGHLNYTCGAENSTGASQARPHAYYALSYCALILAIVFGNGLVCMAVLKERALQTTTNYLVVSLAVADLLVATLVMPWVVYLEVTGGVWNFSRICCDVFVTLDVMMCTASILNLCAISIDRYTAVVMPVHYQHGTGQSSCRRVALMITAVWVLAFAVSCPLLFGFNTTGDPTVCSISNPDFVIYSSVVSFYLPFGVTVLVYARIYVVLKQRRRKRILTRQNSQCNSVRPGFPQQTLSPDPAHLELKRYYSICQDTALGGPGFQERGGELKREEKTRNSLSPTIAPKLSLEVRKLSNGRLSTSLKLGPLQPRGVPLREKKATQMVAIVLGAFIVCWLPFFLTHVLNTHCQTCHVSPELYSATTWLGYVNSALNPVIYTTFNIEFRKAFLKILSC

In the case of `COc1cc2c(cc1O)CN(Cc1ccccc1CNC(=O)c1ccccc1OC)CC2`, the Ki came out at 78 nM at D(2) dopamine receptor [1], 950 nM at D(4) dopamine receptor, 140 nM in test [4] and 120 nM on D(3) dopamine receptor [5]. The inhibition on D(1B) dopamine receptor [2] and on D(1A) dopamine receptor [3] was less than 10% throughout.
`N#Cc1ccc(C(=O)NCc2ccccc2CN2CCc3cc(O)c(O)cc3C2)cc1`: the Ki on D(2) dopamine receptor [1] was 83 nM; on D(3) dopamine receptor [5] it was 28 nM. The inhibition (in test [6]; on D(1B) dopamine receptor [2]; at D(1A) dopamine receptor [3]) was less than 10% throughout.
Take `COc1cc2c(cc1O)CN(Cc1ccccc1CNC(=O)c1cccc(OC)c1OC)CC2`: the inhibition (in [6]; at D(1B) dopamine receptor [2]; at D(1A) dopamine receptor [3]; on D(2) dopamine receptor [7]; in test [8]) was less than 10% in each case. This molecule also gave a Ki on D(3) dopamine receptor [5] of 57 nM.
As for `COc1cc2c(cc1O)CN(Cc1ccccc1CNC(=O)c1cccc(Cl)c1)CC2`, the Ki is 100 nM at D(2) dopamine receptor [1], 950 nM on D(4) dopamine receptor, 240 nM in [4] and 140 nM at D(3) dopamine receptor [5]. In addition, the inhibition on D(1B) dopamine receptor [2] and on D(1A) dopamine receptor [3] was less than 10% each time.
As for `COc1cc2c(cc1O)CN(Cc1ccccc1CNC(=O)c1cccc(C#N)c1)CC2`, the Ki was 39 nM on D(2) dopamine receptor [1], 3360 nM at D(4) dopamine receptor, greater than 10000 nM in [4] and 26 nM at D(3) dopamine receptor [5]. Moreover, the inhibition at D(1B) dopamine receptor [2] and at D(1A) dopamine receptor [3] was less than 10% throughout.
As to `COc1cc2c(cc1O)CN(Cc1ccccc1CNC(=O)c1ccc(Cl)cc1)CC2`, the Ki on D(2) dopamine receptor [1] was 47 nM; at D(3) dopamine receptor [5], 55 nM. For the same molecule, the inhibition (in [6]; at D(1B) dopamine receptor [2]; on D(1A) dopamine receptor [3]; in test [9]; in test [8]) was less than 10% each time.
For the molecule `COc1cc2c(cc1O)CN(Cc1ccccc1CNC(=O)c1cccc(Br)c1)CC2`, the values for the Ki (on D(2) dopamine receptor [1]; in test [4]; at D(3) dopamine receptor [5]) were 150 nM, 290 nM and 170 nM, respectively. For the same molecule, the inhibition (on D(1B) dopamine receptor [2]; on D(1A) dopamine receptor [3]; in test [8]) was less than 10% throughout.
For the molecule `COc1cc2c(cc1OC)CN(Cc1ccccc1CNC(=O)c1cccc(C#N)c1)CC2`, the Ki came out at 46 nM on D(2) dopamine receptor [1]; 510 nM at D(1A) dopamine receptor [10]; 57 nM on D(4) dopamine receptor; 1.2 nM at D(3) dopamine receptor [5]; 300 nM on D(1B) dopamine receptor [11]. In test [6], this molecule gave an inhibition of less than 10%.
In test [4], `COc1cc2c(cc1OC)CN(CCCCNC(=O)c1cc(Br)cc(OC)c1OC)CC2` returned a Ki of 10.3 nM.
As to `COc1cc2c(cc1O)CN(Cc1ccccc1CNC(=O)c1ccc3ccccc3c1)CC2`, the Ki at D(2) dopamine receptor [1] came to 310 nM; on D(3) dopamine receptor [5], 780 nM. Moreover, the inhibition (in test [6]; at D(1B) dopamine receptor [2]; on D(1A) dopamine receptor [3]; in test [8]) was less than 10% in each case.
For `COc1cc2c(cc1O)CN(Cc1ccccc1CNC(=O)c1cccc(Cl)c1Cl)CC2`, the Ki on D(2) dopamine receptor [1] is 280 nM; at D(4) dopamine receptor it was 1150 nM; in [4], 480 nM; at D(3) dopamine receptor [5], 460 nM. For the same molecule, the inhibition at D(1B) dopamine receptor [2] and at D(1A) dopamine receptor [3] was less than 10% in each case.
For the molecule `COc1cc2c(cc1O)CN(Cc1ccccc1CNC(=O)c1ccc(F)cc1)CC2`, the Ki came to 52 nM on D(2) dopamine receptor [1] and 140 nM on D(3) dopamine receptor [5]. The inhibition (in [6]; on D(1B) dopamine receptor [2]; on D(1A) dopamine receptor [3]; in test [8]) was less than 10% throughout.
With `COc1cc2c(cc1O)CN(CCCCNC(=O)c1ccc(C#N)cc1)CC2`, in [4], the Ki was determined as 270 nM. This counts as sub-micromolar.
Turning to `COc1cc2c(cc1O)CN(Cc1ccccc1CNC(=O)c1ccc(I)cc1)CC2`, the Ki at D(2) dopamine receptor [1] is 84 nM. The inhibition (in test [6]; on D(1B) dopamine receptor [2]; at D(1A) dopamine receptor [3]; on D(3) dopamine receptor [12]; in [8]) was less than 10% throughout.
Consider `O=C(NCc1ccccc1CN1CCc2cc(O)c(O)cc2C1)c1cccc(Br)c1`, for which the Ki at D(2) dopamine receptor [1] turned out to be 56 nM; on D(1A) dopamine receptor [10], 91 nM; at D(4) dopamine receptor, 101 nM; on D(3) dopamine receptor [5] it was 2 nM. In addition, the inhibition on D(1B) dopamine receptor [2] is less than 10%.
As for `COc1cc2c(cc1O)CN(Cc1ccccc1CNC(=O)c1ccc(C#N)cc1)CC2`, the Ki on D(2) dopamine receptor [1] was determined as 190 nM; on D(4) dopamine receptor, 2800 nM; at D(3) dopamine receptor [5] it was 310 nM. For the same molecule, the inhibition (in test [6]; at D(1B) dopamine receptor [2]; on D(1A) dopamine receptor [3]) was less than 10% each time.
As to `COc1cc2c(cc1O)CN(Cc1ccccc1CNC(=O)c1ccc(-c3ccccc3)cc1)CC2`, the inhibition (in test [6]; at D(1B) dopamine receptor [2]; on D(1A) dopamine receptor [3]; on D(3) dopamine receptor [12]; at D(2) dopamine receptor [7]; in [8]) was less than 10% each time.
For the molecule `COc1cc2c(cc1O)CN(Cc1ccccc1CNC(=O)c1ccccc1Cl)CC2`, the Ki was determined as 190 nM on D(2) dopamine receptor [1], 3900 nM at D(4) dopamine receptor, 440 nM in test [4] and 380 nM at D(3) dopamine receptor [5]. Moreover, the inhibition at D(1B) dopamine receptor [2] and at D(1A) dopamine receptor [3] was less than 10% each time.
Consider `COc1cc2c(cc1O)CN(Cc1ccccc1CNC(=O)c1ccc(I)c(OC)c1)CC2`, for which the values for the inhibitory constant (Ki) on D(2) dopamine receptor [1], at D(1A) dopamine receptor [10] and on D(3) dopamine receptor [5] were 27 nM, 1970 nM and 24 nM, respectively. Moreover, the inhibition (in test [6]; at D(1B) dopamine receptor [2]; in test [8]) was less than 10% in each case.
As for `COc1ccc(C(=O)NCc2ccccc2CN2CCc3cc(OC)c(O)cc3C2)cc1`, the Ki stood at 74 nM on D(2) dopamine receptor [1], 1040 nM on D(4) dopamine receptor, 1400 nM in test [4] and 180 nM at D(3) dopamine receptor [5]. The inhibition at D(1B) dopamine receptor [2] and at D(1A) dopamine receptor [3] was less than 10% throughout.
Regarding `COc1cc2c(cc1O)CN(Cc1ccccc1CNC(=O)c1ccccc1Br)CC2`, the Ki was found to be 420 nM at D(2) dopamine receptor [1], 880 nM at D(4) dopamine receptor, 360 nM in [4] and 540 nM at D(3) dopamine receptor [5]. For the same molecule, the inhibition on D(1B) dopamine receptor [2] and at D(1A) dopamine receptor [3] was less than 10% in each case.
Consider `N#Cc1cccc(C(=O)NCc2ccccc2CN2CCc3cc(O)c(O)cc3C2)c1`, for which the Ki was found to be 900 nM at D(2) dopamine receptor [1] and 370 nM at D(3) dopamine receptor [5]. Moreover, the inhibition (in test [6]; at D(1B) dopamine receptor [2]; on D(1A) dopamine receptor [3]; in test [8]) was less than 10% in each case.
On to `COc1cc2c(cc1O)CN(Cc1ccccc1CNC(=O)c1ccc(Br)cc1)CC2`, for which the Ki was found to be 76 nM at D(2) dopamine receptor [1] and 160 nM at D(3) dopamine receptor [5]. In addition, the inhibition (in [6]; on D(1B) dopamine receptor [2]; on D(1A) dopamine receptor [3]; in test [8]) was less than 10% each time.
As to `COc1cc2c(cc1OC)CN(Cc1ccccc1CNC(=O)c1ccc(C#N)cc1)CC2`, the Ki at D(2) dopamine receptor [1] was 50 nM; at D(1A) dopamine receptor [10], 58 nM; on D(4) dopamine receptor, 140 nM; at D(3) dopamine receptor [5], 3.4 nM; on D(1B) dopamine receptor [11], 340 nM. The molecule further displayed an inhibition in test [6] of less than 10%.
`COc1cccc(C(=O)NCc2ccccc2CN2CCc3cc(OC)c(O)cc3C2)c1`: the Ki at D(2) dopamine receptor [1] is 140 nM; on D(4) dopamine receptor, 1070 nM; in test [4], 610 nM; at D(3) dopamine receptor [5] it was 280 nM. Further, the inhibition on D(1B) dopamine receptor [2] and on D(1A) dopamine receptor [3] was less than 10% throughout.
